Results reported in ChEMBL document CHEMBL3392964, “Design, synthesis, and evaluation of novel imidazo[1,2-a][1,3,5]triazines and their derivatives as focal adhesion kinase inhibitors with antitumor activity” (J Med Chem, 2015).
Calls of active or inactive are those of the source. The calls are words filed in the database; no cut-off is given here.

Tests used:
Focal adhesion kinase 1 [1] = molecular target: T1, Focal adhesion kinase 1 (Homo sapiens, UniProt Q05397); test: Inhibition of FAK phosphorylation at tyrosine 397 in human U87MG cells at 0.1 to 10 uM after 48 hrs by FACEFAK ELISA; type: cell-based; conditions: U-87MG ATCC
T1 sequence (Q05397 2-1052 limits assumed): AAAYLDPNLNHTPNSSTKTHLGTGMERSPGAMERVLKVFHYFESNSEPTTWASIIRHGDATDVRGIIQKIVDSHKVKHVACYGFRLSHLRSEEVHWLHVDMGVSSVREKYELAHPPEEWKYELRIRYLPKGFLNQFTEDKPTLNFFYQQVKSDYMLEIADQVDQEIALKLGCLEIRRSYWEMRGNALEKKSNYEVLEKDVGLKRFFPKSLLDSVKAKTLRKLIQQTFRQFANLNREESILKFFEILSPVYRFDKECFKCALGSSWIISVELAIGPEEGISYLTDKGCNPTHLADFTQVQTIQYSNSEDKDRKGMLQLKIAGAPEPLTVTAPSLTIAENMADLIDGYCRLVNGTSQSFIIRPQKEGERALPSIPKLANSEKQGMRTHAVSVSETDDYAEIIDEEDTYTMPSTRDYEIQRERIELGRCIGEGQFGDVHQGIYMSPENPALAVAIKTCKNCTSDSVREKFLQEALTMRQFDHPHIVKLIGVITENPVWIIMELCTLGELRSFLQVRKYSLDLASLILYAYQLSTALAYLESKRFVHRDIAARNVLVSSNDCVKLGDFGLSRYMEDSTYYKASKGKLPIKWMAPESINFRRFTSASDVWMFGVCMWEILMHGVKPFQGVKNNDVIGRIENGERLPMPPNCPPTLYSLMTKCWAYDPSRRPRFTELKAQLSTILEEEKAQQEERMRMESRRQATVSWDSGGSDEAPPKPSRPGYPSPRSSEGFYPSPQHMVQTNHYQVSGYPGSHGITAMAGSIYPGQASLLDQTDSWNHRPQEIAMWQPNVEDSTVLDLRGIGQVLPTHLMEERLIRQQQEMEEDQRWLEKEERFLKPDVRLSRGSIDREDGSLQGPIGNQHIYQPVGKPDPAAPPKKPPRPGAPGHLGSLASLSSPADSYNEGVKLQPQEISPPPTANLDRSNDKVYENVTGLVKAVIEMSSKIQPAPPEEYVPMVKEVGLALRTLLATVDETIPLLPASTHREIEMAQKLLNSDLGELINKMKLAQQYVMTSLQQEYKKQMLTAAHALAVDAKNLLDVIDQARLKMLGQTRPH
How it was run: (§1)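 Cells were grown in DMEM with 10% FBS, seeded at 3 × 10^3 per well and treated for 48 h at 0.1, 1 and 10 μM. They were then fixed in 4% formaldehyde and probed with anti-phospho-Tyr397 FAK or total-FAK antibody plus an HRP secondary, read at 450 nm. Signal was normalised to total FAK and to crystal-violet cell number (595 nm). Values are fold decrease versus control, mean of triplicate readings from three independent experiments.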

Focal adhesion kinase 1 [2] = molecular target: T1, Focal adhesion kinase 1; test: Inhibition of FAK phosphorylation at tyrosine 397 in human HCT116 cells at 0.1 to 10 uM after 48 hrs by FACEFAK ELISA; type: cell-based; conditions: HCT-116; how it was run: as §1
Focal adhesion kinase 1 [3] = molecular target: T1, Focal adhesion kinase 1; test: Inhibition of FAK phosphorylation at tyrosine 397 in human MDA-MB-231 cells at 0.1 to 10 uM after 48 hrs by FACEFAK ELISA; type: cell-based; how it was run: as §1
Focal adhesion kinase 1 [4] = molecular target: T1, Focal adhesion kinase 1; test: Inhibition of FAK phosphorylation at tyrosine 397 in human PC3 cells at 0.1 to 10 uM after 48 hrs by FACEFAK ELISA; type: cell-based; conditions: PC-3; how it was run: as §1
[5] = Antiproliferative activity against human U87MG cells after 48 hrs by WST-1 assay; type: functional, cell-based, U-87MG ATCC; conditions: U-87 MG
How it was run: (§2)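 Exponentially growing cells in DMEM/10% FBS seeded at 5 × 10^3 per well, left overnight, then exposed 48 h to compounds diluted from DMSO; WST-1 added for 2 h, absorbance at 450 nm (reference 620 nm); viability as ratio to DMSO controls; three independent experiments, triplicate points; IC50 by nonlinear regression (log inhibitor vs normalized response, variable slope).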

[6] = Antiproliferative activity against human HCT116 cells after 48 hrs by WST-1 assay; type: functional, cell-based; conditions: HCT-116, 48 h; how it was run: as §2
MDA-MB-231 [7] = test: Antiproliferative activity against human MDA-MB-231 cells after 48 hrs by WST-1 assay; type: functional, cell-based; conditions: MDA-MB-231, 48 h; how it was run: as §2
[8] = Antiproliferative activity against human PC3 cells after 48 hrs by WST-1 assay; type: functional, cell-based; conditions: PC-3, 48 h; how it was run: as §2
[9] = (§3) Inhibition of colony formation in human U87MG cells after 2 weeks by crystal violet staining-based assay; type: functional, cell-based, U-87MG ATCC; conditions: U-87 MG, 336 h
How it was run: (§4)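 Seeding: 250 cells per well for HCT-116, 300 for U87MG, MDA-MB-231 and PC-3; incubated overnight, then exposed to a range of concentrations for 2 weeks. Fixed in 4% paraformaldehyde 30 min at room temperature, stained with 0.1% crystal violet. Colonies over 50 cells counted; colony formation rate calculated; IC50 by nonlinear regression.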

U-87MG ATCC [10] = test: as §3; type: functional, cell-based; how it was run: as §4
[11] = (§5) Inhibition of colony formation in human HCT116 cells after 2 weeks by crystal violet staining-based assay; type: functional, cell-based; conditions: HCT-116, 336 h; how it was run: as §4
HCT-116 [12] = test: as §5; type: functional, cell-based; how it was run: as §4
MDA-MB-231 [13] = test: Inhibition of colony formation in human MDA-MB-231 cells after 2 weeks by crystal violet staining-based assay; type: functional, cell-based; how it was run: as §4
[14] = (§6) Inhibition of colony formation in human PC3 cells after 2 weeks by crystal violet staining-based assay; type: functional, cell-based; conditions: PC-3, 336 h; how it was run: as §4
PC-3 = test: as §6; type: functional, cell-based; how it was run: as §4
U-87 MG [15] = test: Induction of apoptosis in human U87MG cells assessed as early apoptotic cells at 1 uM after 24 hrs by Annexin V-PE/7-AAD staining-based FACS analysis (reference value: 0.691%); type: functional, U-87MG ATCC
U-87 MG [16] = test: Induction of apoptosis in human U87MG cells assessed as late apoptotic cells at 1 uM after 24 hrs by Annexin V-PE/7-AAD staining-based FACS analysis (reference value: 1.59%); type: functional, U-87MG ATCC
U-87 MG [17] = test: Induction of apoptosis in human U87MG cells assessed as necrotic cells at 1 uM after 24 hrs by Annexin V-PE/7-AAD staining-based FACS analysis (reference value: 1.06%); type: functional, U-87MG ATCC
U-87 MG [18] = test: Induction of apoptosis in human U87MG cells assessed as viable cells at 1 uM after 24 hrs by Annexin V-PE/7-AAD staining-based FACS analysis (reference value: 96.7%); type: functional, U-87MG ATCC; conditions: read-out: Activity
HCT-116 [19] = test: Induction of apoptosis in human HCT116 cells assessed as early apoptotic cells at 0.3 uM after 24 hrs by Annexin V-PE/7-AAD staining-based FACS analysis (reference value: 4.68%); type: functional
HCT-116 [20] = test: Induction of apoptosis in human HCT116 cells assessed as late apoptotic cells at 0.3 uM after 24 hrs by Annexin V-PE/7-AAD staining-based FACS analysis (reference value: 1.22%); type: functional
HCT-116 [21] = test: Induction of apoptosis in human HCT116 cells assessed as necrotic cells at 0.3 uM after 24 hrs by Annexin V-PE/7-AAD staining-based FACS analysis (reference value: 0.885%); type: functional
HCT-116 [22] = test: Induction of apoptosis in human HCT116 cells assessed as viable cells at 0.3 uM after 24 hrs by Annexin V-PE/7-AAD staining-based FACS analysis (reference value: 93.2%); type: functional; conditions: HCT-116, 24 h, read-out: Activity
HCT-116 [23] = test: Induction of apoptosis in human HCT116 cells assessed as apoptotic cells at 0.3 uM after 24 hrs by Annexin V-PE/7-AAD staining-based FACS analysis relative to control; type: functional
HCT-116 [24] = test: Induction of apoptosis in human HCT116 cells at < 0.3 uM after 24 hrs by Annexin V-PE/7-AAD staining-based FACS analysis; type: functional, cell-based
[25] = Cell cycle arrest in human U87MG cells assessed as accumulation at G0/G1 phase at 1 uM after 24 hrs by propidium iodide staining-based flow cytometry (reference value: 61.7%); type: functional; conditions: U-87MG ATCC
How it was run: (§7)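 Cells plated at 10^5 per well, left overnight, then exposed 24 h to compound or vehicle; stained 15 min at 37 °C with propidium iodide/Triton buffer; DNA content by flow cytometry, phase distribution fitted by Dean–Jett–Fox; HCT-116 at 0.3–0.5 μM, U87-MG at 0.3–3 μM; significance by unpaired Student's t test; one representative experiment.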

[26] = Cell cycle arrest in human U87MG cells assessed as accumulation at S phase at 1 uM after 24 hrs by propidium iodide staining-based flow cytometry (reference value: 16%); type: functional; conditions: U-87MG ATCC; how it was run: as §7
[27] = Cell cycle arrest in human U87MG cells assessed as accumulation at G2/M phase at 1 uM after 24 hrs by propidium iodide staining-based flow cytometry (reference value: 20%); type: functional; conditions: U-87MG ATCC; how it was run: as §7
[28] = Cell cycle arrest in human HCT116 cells assessed as accumulation at G0/G1 phase at 0.3 uM after 24 hrs by propidium iodide staining-based flow cytometry (reference value: 63.8%); type: functional; conditions: HCT-116; how it was run: as §7
[29] = Cell cycle arrest in human HCT116 cells assessed as accumulation at S phase at 0.3 uM after 24 hrs by propidium iodide staining-based flow cytometry (reference value: 17.7%); type: functional; conditions: HCT-116; how it was run: as §7
[30] = Cell cycle arrest in human HCT116 cells assessed as accumulation at G2/M phase at 0.3 uM after 24 hrs by propidium iodide staining-based flow cytometry (reference value: 14.6%); type: functional; conditions: HCT-116; how it was run: as §7
[31] = Cell cycle arrest in human U87MG cells at < 1 uM after 24 hrs by propidium iodide staining-based flow cytometry; type: functional; conditions: U-87MG ATCC; how it was run: as §7
[32] = Cell cycle arrest in human HCT116 cells at < 0.3 uM after 24 hrs by propidium iodide staining-based flow cytometry; type: functional; conditions: HCT-116; how it was run: as §7
U-87 MG [33] = test: Reduction of cell adherence in human U87MG cells at 1 uM after 30 mins by toluidine blue staining-based […]; type: functional, U-87MG ATCC; set-up: scale not given: the % may be the effect or the level left
How it was run: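 U87-MG cells grown in 10% serum, trypsinised, diluted to 100 000 cells/mL in 10% serum medium, then treated 30 min with compound or DMSO. 20 000 cells per well allowed to attach 1 h. Fixed in 4% paraformaldehyde 30 min, stained with 0.1% toluidine blue in 4% PFA 30 min, washed, OD read at 620 nm for attached cells.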

[34] = Antimigratory activity in human U87MG cells at 1 uM […] by transwell membrane assay; type: functional, U-87MG ATCC
U-87MG ATCC [35] = test: Antimigratory activity in human U87MG cells after 30 mins by boyden chamber assay; type: functional, cell-based

Structure (SMILES): CNC(=O)c1ccccc1Nc1nc(Nc2ccc(N3CCOCC3)cc2OC)ncc1Cl
- inhibition (Focal adhesion kinase 1 [1]): Active
- inhibition (Focal adhesion kinase 1 [2]): Active
- inhibition (Focal adhesion kinase 1 [3]): Active
- inhibition (Focal adhesion kinase 1 [4]): Active
- IC50 [5]: 1.2 µM
- IC50 [6]: 0.4 µM
- IC50 (MDA-MB-231 [7]): 2.8 µM
- IC50 [8]: 1.6 µM
- IC50 [9]: 0.19 µM
- inhibition (U-87MG ATCC [10]): Dose-dependent effect
- IC50 [11]: 0.23 µM
- inhibition (HCT-116 [12]): Dose-dependent effect
- inhibition (MDA-MB-231 [13]): Dose-dependent effect
- IC50 (MDA-MB-231 [13]; MDA-MB-231, 336 h): 1.9 µM
- IC50 [14]: 0.26 µM
- inhibition (PC-3): Dose-dependent effect
- Activity (U-87 MG [15]): 3.12%
- Activity (U-87 MG [16]): 0.596%
- Activity (U-87 MG [17]): 0.9%
- viability at 1 µM (U-87 MG [18]): 95.4%
- Activity (HCT-116 [19]): 12.3%
- Activity (HCT-116 [20]): 32%
- Activity (HCT-116 [21]): 13.1%
- viability at 0.3 µM (HCT-116 [22]): 42.7%
- Activity (HCT-116 [23]): 41.8%
- Activity (HCT-116 [24]): Active
- Activity [25]: 49.9%
- Activity [26]: 7.11%
- Activity [27]: 40.8%
- Activity [28]: 31.3%
- Activity [29]: 10.4%
- Activity [30]: 54.4%
- Activity [31]: Active
- Activity [32]: Active
- Activity (U-87 MG [33]): 36%
- Activity [34]: 25.5%
- Activity (U-87MG ATCC [35]): Dose-dependent effect
